Screens deposited in PubChem by The Scripps Research Institute Molecular Screening Center.
Compounds with a hit are over-represented: about 0.58% of the library has one in this group of screens.
TRPN1 ag – zebrafish TRPN1 channel agonists, primary screen, cell-based, HEK293, calcium fluorescence | transient receptor potential cation channel N1 (TRPN1/NompC), Danio rerio | HEK293 zebrafish TRPN1-YFP, Fluo-8 calcium fluorescence; 100% = response to 87 µM carbachol | activation, % at 3 µM | 220,000 compounds, 0.18% hits | AID 1424, 2008;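 active means activation above its plate's cutoff, the mean activation of test wells on that plate plus 3 SD, cut at about 19% in these data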
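System: zebrafish TRPN1-YFP in HEK293 cells / Dosing: 3 µM single point / Timing: dye loading 1 h at 37 °C, then 30 min room temperature / Signal: Fluo-8 calcium fluorescence, excitation 470-495 nm, emission 515-575 nm / Read-out basis: percent activation from peak over basal fluorescence ratio, control-normalized / Control set: high carbachol 87 µM, low DMSO alone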
OXTR agonist – human OXTR agonists, primary screen, fluorescence, CHO-OTR cells, Fluo-8 calcium; Oxytocin receptor (Homo sapiens), P30559; Fluo-8 calcium fluorescence; normalized: DMSO 0%, oxytocin 100%; activation, % at 3 µM; 320,000 compounds, 0.32% hits; AID 2435, 2010;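 active means activation above the mean of all tested compounds plus 3 SD, cutoff set per screening run, cut at about 20% in these data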;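 further: peak over basal fluorescence ratio from a 100 s FLIPR kinetic read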
TRPML3 agonist – human TRPML3 channel agonists, primary screen, cell-based, HEK293 TRPML3-YFP, Fluo-8 calcium fluorescence, 3 µM. 220,000 compounds, 0.29% hits. AID 1448, 2008. 100% = the carbachol control signal. activation, % at 3 µM;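 active means activation above its plate's cutoff, the mean activation of the plate's test wells plus 3 SD, cut at about 12% in these data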
Target sequence (Q8TDD5 whole entry, looked up): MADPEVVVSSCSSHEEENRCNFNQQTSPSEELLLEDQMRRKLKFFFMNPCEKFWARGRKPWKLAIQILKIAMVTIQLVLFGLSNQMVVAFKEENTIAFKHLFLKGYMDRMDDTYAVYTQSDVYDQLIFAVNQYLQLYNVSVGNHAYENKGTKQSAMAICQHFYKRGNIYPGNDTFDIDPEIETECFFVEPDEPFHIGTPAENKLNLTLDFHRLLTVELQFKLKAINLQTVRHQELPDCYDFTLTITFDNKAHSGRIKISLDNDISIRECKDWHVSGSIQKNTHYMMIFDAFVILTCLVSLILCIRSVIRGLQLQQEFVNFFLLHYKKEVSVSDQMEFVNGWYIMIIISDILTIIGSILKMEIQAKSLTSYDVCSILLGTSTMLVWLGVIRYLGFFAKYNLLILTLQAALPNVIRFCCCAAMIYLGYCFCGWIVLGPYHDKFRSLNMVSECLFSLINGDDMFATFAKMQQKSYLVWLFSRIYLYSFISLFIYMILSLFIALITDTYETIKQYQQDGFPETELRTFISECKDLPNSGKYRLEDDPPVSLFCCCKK
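Test system: TRPML3-YFP stable HEK293 cells. Doses: single point at 3 µM. Incubation: dye loading 1 h 37 °C then 30 min ambient, 125 s read. Signal: Fluo-8 calcium dye fluorescence, ex 470-495, em 515-575 nm. Measure: percent activation from peak-to-basal fluorescence ratio, scaled between DMSO and carbachol.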
OXTR potentiate – human OXTR potentiators, primary screen, fluorescence, CHO-OTR cells, Fluo-8 calcium; Oxytocin receptor (Homo sapiens), P30559; Fluo-8 calcium fluorescence, potentiator mode; 0% = oxytocin EC15, 100% = EC100; activation, % at 3 µM; 320,000 compounds, 0.061% hits; AID 2445, 2010;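 active means activation above that plate's cutoff, the mean activation of tested compounds plus 3 SD, cut at about 6.6% in these data, passing the limit was not always enough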
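Dosing: Single dose, 3.0 µM nominal final compound concentration | Material: Human OTR in CHO cells | Technique: Kinetic Fluo-8 calcium fluorescence | Benchmarks: EC15 oxytocin alone as 0%, 75 nM oxytocin as 100% | Probe or stimulus: Oxytocin at about EC15, sub-maximal agonist stimulus | Incubation: Compound 6 min at room temperature before oxytocin, 100 s read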
V1aR counter – agonists of human V1a receptor, primary screen, counter-screen for OXTR agonist project, fluorescence, CHO-V1R cells; Vasopressin V1a receptor (Homo sapiens), P37288; Fluo-8 calcium fluorescence, agonist mode; 0% DMSO, 100% 3 nM vasopressin; activation, % at 3 µM; 320,000 compounds, 0.25% hits; AID 2797, 2010;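 active means activation above the mean activation of all tested compounds plus 3 SD, per screening run, cut at about 20% in these data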;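 further: signal is peak over basal fluorescence ratio across a 100 second FLIPR read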
Hits are given with their value.

How did CC(C)(C)S(=O)(=O)/C(C#N)=N/Nc1ccc(Cl)cc1 do in these assays?
TRPN1 ag: 21; OXTR agonist: inactive; TRPML3 agonist: inactive; OXTR potentiate: inactive; V1aR counter: inactive

How did Cc1ccccc1OCc1nnc(SCC(=O)NCc2ccccc2)n1C do in these assays?
TRPN1 ag: inactive; OXTR agonist: inactive; TRPML3 agonist: inactive; OXTR potentiate: inactive; V1aR counter: inactive

How did O=C(COC(=O)c1cc(S(=O)(=O)N2CCCC2)ccc1O)Nc1ccc(S(=O)(=O)N2CCOCC2)cc1 do in these assays?
TRPN1 ag: inactive; OXTR agonist: inactive; TRPML3 agonist: inactive; OXTR potentiate: inactive; V1aR counter: inactive

How did COc1ccc(NC(=O)c2cnc(SC)n2-c2ccc(F)cc2)c(OC)c1 do in these assays?
OXTR agonist: inactive; OXTR potentiate: inactive; V1aR counter: inactive

How did O=C(c1ccc([N+](=O)[O-])cc1)N(Cc1ccc(Cl)cc1)N1C(=O)CCCC1=O do in these assays?
TRPN1 ag: 27; OXTR agonist: inactive; TRPML3 agonist: 87; OXTR potentiate: inactive; V1aR counter: inactive

What do the screens show for `COC(=O)C1=C(C(=O)OC)[C@@H]2N(C)c3ccccc3[C@@]23C[C@@H](CO)N(C(=O)c2cccs2)C3=N1`?
OXTR agonist: inactive; OXTR potentiate: inactive; V1aR counter: inactive

Results for Cc1ccc(S(=O)(=O)N2CCCC(C(=O)N(Cc3cccs3)C3CC3)C2)cc1 (stereo not given) ?
TRPN1 ag: inactive; OXTR agonist: inactive; TRPML3 agonist: inactive; OXTR potentiate: inactive; V1aR counter: inactive

What do the screens show for `Cc1ccc(OC[C@H](O)[C@H](C)NC(C)C)c2c1CCC2`?
OXTR agonist: inactive; OXTR potentiate: inactive; V1aR counter: inactive

How did COC(=O)c1ccc(NC(=S)NC(=O)c2cc(-c3ccccc3)nc3ccccc23)cc1 do in these assays?
TRPN1 ag: inactive; OXTR agonist: inactive; TRPML3 agonist: inactive; OXTR potentiate: inactive; V1aR counter: inactive

What do the screens show for `COc1cc(C2CC(c3c(C)cc(C)[nH]c3=O)=NN2c2ccccc2F)cc(OC)c1OC` (stereo not given)?
OXTR agonist: inactive; OXTR potentiate: inactive; V1aR counter: inactive

How did O=C(Cn1cc([N+](=O)[O-])ccc1=O)NCc1ccc(Cl)cc1Cl do in these assays?
OXTR agonist: inactive; OXTR potentiate: inactive; V1aR counter: inactive

Results for CCOC(=O)C1CCCN(C2=NC(=O)/C(=C/c3ccc(N(C)C)cc3)S2)C1 (stereo not given) ?
OXTR agonist: 35; OXTR potentiate: inactive; V1aR counter: 34

What do the screens show for `CCOCCCNc1nc2c(C)cccn2c(=O)c1/C=C1\SC(=S)N(CC(C)C)C1=O`?
TRPN1 ag: inactive; OXTR agonist: inactive; TRPML3 agonist: inactive; OXTR potentiate: inactive; V1aR counter: inactive

Results for COC(=O)C1=C(C)N(Cc2ccccc2)C(=NCC(C)C)N[C@H]1c1cccc(F)c1 ?
OXTR agonist: 31; OXTR potentiate: inactive; V1aR counter: 23

What do the screens show for `CCOC(=O)C1=NN(C(=O)c2ccc(C)cc2)C(O)(c2ccc(Cl)cc2)C1` (stereo not given)?
TRPN1 ag: 25; OXTR agonist: 37; TRPML3 agonist: 18; OXTR potentiate: inactive; V1aR counter: 32

How did COC(=O)C(/C=N/OCc1ccc([N+](=O)[O-])cc1)NC(=O)c1cccc(Cl)c1 (stereo not given) do in these assays?
TRPN1 ag: 20; OXTR agonist: 32; TRPML3 agonist: inactive; OXTR potentiate: inactive; V1aR counter: 38

How did COc1ccc2nc(NC(=O)CSc3nc(SC)ns3)sc2c1 do in these assays?
TRPN1 ag: inactive; OXTR agonist: inactive; TRPML3 agonist: inactive; OXTR potentiate: inactive; V1aR counter: inactive

Results for CCOCCCNc1nc2c(C)cccn2c(=O)c1/C=C1\SC(=S)N(C(C)CC)C1=O (stereo not given) ?
TRPN1 ag: 20; OXTR agonist: inactive; TRPML3 agonist: inactive; OXTR potentiate: inactive; V1aR counter: inactive

Results for Cc1cccc(-c2nc(C#N)c(NC3CCCCC3)o2)c1 ?
TRPN1 ag: inactive; OXTR agonist: inactive; TRPML3 agonist: inactive; OXTR potentiate: inactive; V1aR counter: inactive

What do the screens show for `Cc1ccccc1NC(=O)CN1C(=O)N/C(=C\c2ccc(N3CCOCC3)c(F)c2)C1=O`?
TRPN1 ag: inactive; OXTR agonist: inactive; TRPML3 agonist: inactive; OXTR potentiate: 9.9; V1aR counter: inactive

Results for CCOc1ccc(N(CC(=O)O)S(=O)(=O)c2ccc(F)cc2)cc1 ?
TRPN1 ag: 70; OXTR agonist: inactive; TRPML3 agonist: inactive; OXTR potentiate: inactive; V1aR counter: inactive

Results for CCOc1ccc(N=C2NC(=O)S/C2=C\c2ccc(Cl)cc2)cc1 ?
TRPN1 ag: inactive; OXTR agonist: inactive; TRPML3 agonist: inactive; OXTR potentiate: inactive; V1aR counter: inactive

Results for c1cc2c3c(cccc3c1)NC1(CCCCCC1)N2 ?
TRPN1 ag: inactive; OXTR agonist: inactive; TRPML3 agonist: inactive; OXTR potentiate: inactive; V1aR counter: inactive

What do the screens show for `CCOc1cccc2sc(N(CCCN(C)C)C(=O)c3ccc(S(=O)(=O)N4CCc5ccccc5C4)cc3)nc12`?
OXTR agonist: 25; OXTR potentiate: inactive; V1aR counter: 35

What do the screens show for `O=[N+]([O-])c1ccc(/C=C/C2=NN(c3ccccc3)C(c3ccco3)C2)o1` (stereo not given)?
TRPN1 ag: 23; TRPML3 agonist: 21

How did Cc1cc(=O)[nH]c(SCC(=O)Nc2ccccc2C)n1 do in these assays?
TRPN1 ag: 20; OXTR agonist: inactive; TRPML3 agonist: inactive; OXTR potentiate: inactive; V1aR counter: inactive

Results for Nc1ccc(-c2c3ccc(=O)cc-3oc3cc(O)ccc23)c(C(=O)O)c1 ?
OXTR agonist: 167; OXTR potentiate: inactive; V1aR counter: 206

What do the screens show for `Cc1cccc(C)c1NC(=O)C(=O)NCCOc1ccc(Cl)cc1`?
TRPN1 ag: inactive; OXTR agonist: 22; TRPML3 agonist: inactive; OXTR potentiate: inactive; V1aR counter: inactive

Results for COc1ccc(N=Cc2sc(O)c3ccccc23)cc1 ?
TRPN1 ag: 33; OXTR agonist: 58; TRPML3 agonist: 28; OXTR potentiate: inactive; V1aR counter: 77

How did O=C1c2cccc3c(O)ccc(c23)C(=O)N1Cc1ccccc1 do in these assays?
TRPN1 ag: 146; OXTR agonist: 302; TRPML3 agonist: 120; OXTR potentiate: inactive; V1aR counter: 345

Results for Cc1ccc(Nc2cc(C)nc3nc(C)nn23)cc1 ?
TRPN1 ag: inactive; OXTR agonist: inactive; TRPML3 agonist: inactive; OXTR potentiate: 12; V1aR counter: inactive
